pIC50: −log10 of the molar value. Blank lines part the entries; values can stand above or below the molecule they belong to.
How the values were obtained:
[1] = target: Histone deacetylase (HDAC1 and HDAC2) (Homo sapiens, UniProt Q13547+Q92769); assay: Inhibition of HDAC1/2 in human HeLa cell nuclear extract using COLOR DE LYS as substrate pretreated for 5 mins followed by substrate addition measured after 30 mins by UV-absorption method; format: cell-based
K562 [2] = assay: Induction of apoptosis in human K562 cells assessed as necrotic cells at 2 uM after 24 hrs by Annexin V-FITC/propidium iodide staining-based flow cytometry (reference value: 0.035%); format: functional
K562 [3] = assay: Induction of apoptosis in human K562 cells assessed as late apoptotic cells at 2 uM after 24 hrs by Annexin V-FITC/propidium iodide staining-based flow cytometry (reference value: 2.83%); format: functional
K562 [4] = assay: Induction of apoptosis in human K562 cells assessed as early apoptotic cells at 2 uM after 24 hrs by Annexin V-FITC/propidium iodide staining-based flow cytometry (reference value: 4.78%); format: functional
K562 [5] = assay: Induction of apoptosis in human K562 cells assessed as viable cells at 2 uM after 24 hrs by Annexin V-FITC/propidium iodide staining-based flow cytometry (reference value: 92.4%); format: functional; conditions: Homo sapiens, K562, 24 h; read-out: Activity
K562 [6] = assay: Induction of apoptosis in human K562 cells assessed as necrotic cells at 1 uM after 24 hrs by Annexin V-FITC/propidium iodide staining-based flow cytometry (reference value: 0.035%); format: functional
K562 [7] = assay: Induction of apoptosis in human K562 cells assessed as late apoptotic cells at 1 uM after 24 hrs by Annexin V-FITC/propidium iodide staining-based flow cytometry (reference value: 2.83%); format: functional
K562 [8] = assay: Induction of apoptosis in human K562 cells assessed as early apoptotic cells at 1 uM after 24 hrs by Annexin V-FITC/propidium iodide staining-based flow cytometry (reference value: 4.78%); format: functional
K562 [9] = assay: Induction of apoptosis in human K562 cells assessed as viable cells at 1 uM after 24 hrs by Annexin V-FITC/propidium iodide staining-based flow cytometry (reference value: 92.4%); format: functional; conditions: Homo sapiens, K562, 24 h; read-out: Activity
Histone deacetylase 1 = Histone deacetylase 1 (Homo sapiens, UniProt Q13547); assay: Inhibition of HDAC1 (unknown origin) using substrate after 30 mins by fluorometric analysis
Sequence of Histone deacetylase 1 (Q13547 whole entry): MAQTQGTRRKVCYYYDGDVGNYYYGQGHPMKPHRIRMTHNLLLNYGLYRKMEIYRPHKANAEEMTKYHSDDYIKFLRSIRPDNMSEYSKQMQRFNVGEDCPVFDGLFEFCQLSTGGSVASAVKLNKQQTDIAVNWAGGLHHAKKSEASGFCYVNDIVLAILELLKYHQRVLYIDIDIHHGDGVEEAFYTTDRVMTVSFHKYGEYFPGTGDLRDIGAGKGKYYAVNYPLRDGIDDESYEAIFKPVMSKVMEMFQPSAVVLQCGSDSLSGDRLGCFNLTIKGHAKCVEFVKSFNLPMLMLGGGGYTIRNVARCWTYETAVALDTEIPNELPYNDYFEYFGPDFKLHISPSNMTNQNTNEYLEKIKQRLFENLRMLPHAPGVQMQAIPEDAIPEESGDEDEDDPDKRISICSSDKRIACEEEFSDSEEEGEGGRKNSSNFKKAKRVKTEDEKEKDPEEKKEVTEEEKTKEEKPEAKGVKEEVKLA

[10] = target: T1, Protein deacetylase HDAC6 (Homo sapiens, UniProt Q9UBN7); assay: Inhibition of HDAC6 (unknown origin) using substrate after 30 mins by fluorometric analysis
T1 sequence (Q9UBN7 whole entry): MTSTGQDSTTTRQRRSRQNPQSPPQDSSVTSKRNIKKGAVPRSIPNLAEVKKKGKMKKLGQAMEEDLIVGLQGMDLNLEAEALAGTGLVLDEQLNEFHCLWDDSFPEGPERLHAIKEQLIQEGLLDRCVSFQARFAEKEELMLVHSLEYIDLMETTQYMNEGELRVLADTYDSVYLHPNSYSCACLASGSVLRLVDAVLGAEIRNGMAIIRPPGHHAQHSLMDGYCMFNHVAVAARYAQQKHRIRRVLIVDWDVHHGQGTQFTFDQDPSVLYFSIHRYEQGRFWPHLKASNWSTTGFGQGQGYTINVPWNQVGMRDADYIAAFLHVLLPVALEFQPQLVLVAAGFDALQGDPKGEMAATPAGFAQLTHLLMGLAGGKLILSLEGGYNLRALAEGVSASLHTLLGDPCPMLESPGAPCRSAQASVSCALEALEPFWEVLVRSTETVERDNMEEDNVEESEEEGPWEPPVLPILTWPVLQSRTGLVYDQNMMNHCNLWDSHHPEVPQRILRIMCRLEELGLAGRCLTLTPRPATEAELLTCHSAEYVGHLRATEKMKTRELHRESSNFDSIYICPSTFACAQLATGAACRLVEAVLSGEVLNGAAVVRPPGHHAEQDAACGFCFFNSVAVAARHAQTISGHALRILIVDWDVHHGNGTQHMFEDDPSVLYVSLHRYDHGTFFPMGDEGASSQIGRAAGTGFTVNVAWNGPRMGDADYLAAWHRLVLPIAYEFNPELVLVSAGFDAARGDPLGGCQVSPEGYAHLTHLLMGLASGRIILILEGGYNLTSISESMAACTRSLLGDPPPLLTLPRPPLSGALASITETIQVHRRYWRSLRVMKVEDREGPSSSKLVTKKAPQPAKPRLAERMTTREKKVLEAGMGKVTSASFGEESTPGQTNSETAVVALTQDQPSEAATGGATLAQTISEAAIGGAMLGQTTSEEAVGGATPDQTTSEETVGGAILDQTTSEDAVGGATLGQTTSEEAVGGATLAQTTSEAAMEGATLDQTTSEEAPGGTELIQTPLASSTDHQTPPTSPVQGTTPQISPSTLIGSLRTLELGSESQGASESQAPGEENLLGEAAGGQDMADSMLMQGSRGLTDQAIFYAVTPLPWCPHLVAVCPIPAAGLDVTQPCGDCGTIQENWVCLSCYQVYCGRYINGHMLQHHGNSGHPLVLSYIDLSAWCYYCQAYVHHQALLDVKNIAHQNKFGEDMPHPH

Histone deacetylase 8 = target: T2, Histone deacetylase 8 (Homo sapiens, UniProt Q9BY41); assay: Inhibition of HDAC8 (unknown origin) using substrate after 30 mins by fluorometric analysis
T2 sequence (Q9BY41 whole entry): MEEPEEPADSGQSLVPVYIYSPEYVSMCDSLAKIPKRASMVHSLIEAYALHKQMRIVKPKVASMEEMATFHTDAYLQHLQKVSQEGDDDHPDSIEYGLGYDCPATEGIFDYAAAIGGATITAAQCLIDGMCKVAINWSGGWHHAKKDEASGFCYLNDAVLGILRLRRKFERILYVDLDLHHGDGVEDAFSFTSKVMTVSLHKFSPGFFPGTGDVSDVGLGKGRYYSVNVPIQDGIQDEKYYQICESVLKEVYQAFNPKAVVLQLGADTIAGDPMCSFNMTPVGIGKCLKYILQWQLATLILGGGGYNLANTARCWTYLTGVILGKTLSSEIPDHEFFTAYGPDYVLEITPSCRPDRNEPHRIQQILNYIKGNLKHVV

MOLT-4 = assay: Antiproliferative activity against human MOLT4 cells after 48 hrs by MTT assay; format: functional, cell-based; conditions: MOLT-4, 48 h
HEL = assay: Antiproliferative activity against human HEL cells after 48 hrs by MTT assay; format: functional, cell-based
K562 [11] = assay: Antiproliferative activity against human K562 cells after 48 hrs by MTT assay; format: functional, cell-based; conditions: K562, 48 h
PC-3 [12] = assay: Antiproliferative activity against human PC3 cells after 48 hrs by MTT assay; format: functional, cell-based; conditions: PC-3, 48 h
Method in brief: (§1)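 Cells grown in RPMI1640 with 10% FBS at 37°C, 5% CO2. Seeded at 4000–5000 cells/well for 8 h, then exposed to a range of compound concentrations for 48 h. 0.5% MTT solution added for 4 h, formazan dissolved in DMSO, absorbance read at 570 nm. IC50 derived from inhibition ratios, given as mean ± standard deviation of two or three separate determinations.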

HeLa = assay: Antiproliferative activity against human HeLa cells after 48 hrs by MTT assay; format: functional, cell-based; method in brief: as §1
[13] = Inhibition of Class 1 histone deacetylase in human K562 cells using Boc-Lys (acetyl)-AMC as substrate preincubated with compound for 3 hrs followed by substrate addition measured after 3 hrs by fluorometric analysis; format: cell-based
[14] = Inhibition of Class 2a histone deacetylase in human K562 cells using Boc-Lys-(epsilon-trifluoromethylacetyl)-AMC as substrate preincubated with compound for 3 hrs followed by substrate addition measured after 3 hrs by fluorometric analysis; format: cell-based
K562 [15] = assay: Induction of apoptosis in human K562 cells after 24 hrs by Annexin V-FITC/propidium iodide staining-based flow cytometric method; format: functional, cell-based
K562 [16] = assay: Potency index, ratio of vorinostat IC50 to compound IC50 for human K562 cells; format: functional
Method in brief: (§2)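 Cells were grown in RPMI1640 with 10% FBS at 37°C and 5% CO2, seeded at 4000–5000 cells/well for 8 h, then exposed to a compound concentration series for 48 h. MTT (0.5%) was added for 4 h and formazan dissolved in DMSO. A570 was read and IC50 derived from inhibition ratios.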

PC-3 [17] = assay: Potency index, ratio of vorinostat IC50 to compound IC50 for human PC3 cells; format: functional; method in brief: as §2

SMILES: O=C(/C=C/c1cccc(CNCc2ccc3cc(Br)ccc3n2)c1)NO
- IC50 [1]: 559 nM

SMILES: O=C(NO)c1ccc(CNCc2ccc3cc(Br)ccc3n2)cc1
- IC50 [1]: > 1000 nM

SMILES: CCCCCCN(Cc1cccc(/C=C/C(=O)NO)c1)Cc1ccc2cc(Br)ccc2n1
- IC50 [1]: > 1000 nM

SMILES: COc1ccc2nc(CNCc3ccc(C(=O)NO)cc3)ccc2c1
- IC50 [1]: > 1000 nM

SMILES: CCCCCCN(Cc1ccc(/C=C/C(=O)NO)cc1)Cc1ccc2cc(Br)ccc2n1
- IC50 [1]: > 1000 nM

SMILES: O=C(/C=C/c1ccc(CNCc2ccc3cc(Br)ccc3n2)cc1)NO
- IC50 [1]: 375 nM

SMILES: O=C(NO)c1ccc(CN(Cc2ccccc2)Cc2ccc3ccccc3n2)cc1
- IC50 [1]: 836 nM

Further lines, with some results ahead:

- IC50 [1]: 275 nM
- pIC50 (Histone deacetylase 1): 7.02
- pIC50 [10]: 7.44
- pIC50 (Histone deacetylase 8): 6.04
- pIC50 (MOLT-4): 6.80
- pIC50 (K562 [11]): 6.44
- pIC50 (PC-3 [12]): 5.53
- pIC50 (HeLa): 5.74
- pIC50 [13]: 7.19
- pIC50 [14]: 5.38
SMILES: O=C(/C=C/c1ccc(CNCc2ccc3cccc(Cl)c3n2)cc1)NO
- Activity (K562 [2]): 0.174%
- Activity (K562 [3]): 2.96%
- Activity (K562 [4]): 56.2%
- viability at 2 µM (K562 [5]): 40.7%
- Activity (K562 [6]): 0.145%
- Activity (K562 [7]): 3.75%
- Activity (K562 [8]): 38.2%
- viability at 1 µM (K562 [9]): 57.9%
- pIC50 (HEL): 6.96
- Activity (K562 [15]): Dose-dependent effect
- Ratio IC50 (K562 [16]): 3 - 5
- Ratio IC50 (PC-3 [17]): 3 - 5

- IC50 [1]: 138 nM
- pIC50 (Histone deacetylase 1): 7.14
- pIC50 [10]: 7.31
- pIC50 (Histone deacetylase 8): 6.35
- pIC50 (MOLT-4): 6.62
- pIC50 (K562 [11]): 6.29
- pIC50 (PC-3 [12]): 5.51
- pIC50 (HeLa): 5.66
- pIC50 [13]: 6.97
- pIC50 [14]: 5.28
SMILES: O=C(/C=C/c1ccc(CNCc2ccc3ccccc3n2)cc1)NO
- Activity (K562 [2]): 0.072%
- Activity (K562 [3]): 2.16%
- Activity (K562 [4]): 58.2%
- viability at 2 µM (K562 [5]): 39.6%
- Activity (K562 [6]): 0.121%
- Activity (K562 [7]): 1.95%
- Activity (K562 [8]): 34.5%
- viability at 1 µM (K562 [9]): 63.4%
- pIC50 (HEL): 6.82
- Activity (K562 [15]): Dose-dependent effect
- Ratio IC50 (K562 [16]): 3 - 5
- Ratio IC50 (PC-3 [17]): 3 - 5

- IC50 [1]: > 1000 nM
SMILES: O=C(/C=C/c1ccc(CN(Cc2ccccc2)Cc2ccc3ccccc3n2)cc1)NO

- IC50 [1]: > 1000 nM
SMILES: O=C(/C=C/c1ccc(C(=O)N(Cc2ccc3cc(Br)ccc3n2)c2ccccc2)cc1)NO

- IC50 [1]: > 1000 nM
SMILES: COc1ccc(N(Cc2ccc3cccc(Cl)c3n2)C(=O)c2ccc(/C=C/C(=O)NO)cc2)cc1

- IC50 [1]: 236 nM
- pIC50 (MOLT-4): 6.64
- pIC50 (K562 [11]): 6.16
- pIC50 (PC-3 [12]): 5.43
- pIC50 (HeLa): 5.57
SMILES: COc1ccc2nc(CNCc3ccc(/C=C/C(=O)NO)cc3)ccc2c1
- pIC50 (HEL): 6.89

- IC50 [1]: 305 nM
- pIC50 (MOLT-4): 6.60
- pIC50 (K562 [11]): 6.14
- pIC50 (PC-3 [12]): 5.36
- pIC50 (HeLa): 5.52
SMILES: O=C(/C=C/c1ccc(CNCc2ccc3cc(Cl)ccc3n2)cc1)NO
- pIC50 (HEL): 6.66

- IC50 [1]: > 1000 nM
SMILES: O=C(/C=C/c1ccc(C(=O)N(Cc2ccc3ccccc3n2)c2ccc(Br)cc2)cc1)NO
